Assay results reported in ChEMBL document CHEMBL2016466, “Design, synthesis, and biological evaluation of new diaminoquinazolines as β-catenin/Tcf4 pathway inhibitors” (J Med Chem, 2012).

What was measured:
HCT-116 [1] = assay: Growth inhibition of human HCT116 cells assessed as clonogenic growth after 9 days using crystal violet staining; assay type: functional, cell-based; conditions: HCT-116, 216 h
Procedure, shortened: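 HCT116 cells in RPMI 1640 + 10% FBS + penicillin/streptomycin, plated at 300 cells/well in six-well plates 8 h before treatment with or without inhibitor (highest final concentration 1.5 μM). Incubated 9 days, then fixed with 10% acetic acid in methanol, stained with 0.05% crystal violet and colonies counted. IC50 is the average of three separate experiments.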

TCF4/beta-catenin = TCF4/beta-catenin (Homo sapiens, UniProt P35222+Q9NQB0); assay: Inhibition of beta-catenin/TCF4 pathway expressed in HCT116 cells containing delta45S mutant after 24 hrs by luciferase reporter gene assay; assay type: cell-based; conditions: hct-116
Procedure, shortened: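 HCT116 cells at 1 × 10⁴/well, cotransfected with 50 ng TOP-FLASH reporter (Tcf4 binding sites) and 50 ng pTK-β-gal as internal control. At 4 h post-transfection, fresh medium with compound at various concentrations was added. Firefly luciferase was read 24 h after compound addition, normalized to β-galactosidase and expressed as a percentage of control luciferase activity.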

HCT-116 [2] = assay: Growth inhibition of human HCT116 cells assessed as viable cells after 3 days using resazurin by […] assay; assay type: functional, cell-based; conditions: HCT-116, 72 h
Procedure, shortened: (§1)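 Cells grown in RPMI 1640 + 10% FBS + penicillin/streptomycin, trypsinized and seeded at 2 × 10³ cells/well. Compound added 24 h later as a concentration curve starting at 10 μg/mL with nine further 2-fold dilutions. After 3 days of exposure, viability was read with CellTiter-Blue (resazurin to resorufin). IC50 is the average of three separate experiments.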

SW480 = assay: Growth inhibition of human SW480 cells assessed as viable cells after 3 days using resazurin by […] assay; assay type: functional, cell-based; conditions: SW480, 72 h; procedure, shortened: as §1
[3] = Ratio of IC50 for human HCT116 cells to IC50 for […]/TCF4 pathway expressed in HCT116 cells; assay type: cell-based; conditions: HCT-116
[4] = Solubility of the compound in water; assay type: physicochemical; conditions: buffer

Sequence of TCF4/beta-catenin (P35222 2-781 limits assumed, stated change not applied): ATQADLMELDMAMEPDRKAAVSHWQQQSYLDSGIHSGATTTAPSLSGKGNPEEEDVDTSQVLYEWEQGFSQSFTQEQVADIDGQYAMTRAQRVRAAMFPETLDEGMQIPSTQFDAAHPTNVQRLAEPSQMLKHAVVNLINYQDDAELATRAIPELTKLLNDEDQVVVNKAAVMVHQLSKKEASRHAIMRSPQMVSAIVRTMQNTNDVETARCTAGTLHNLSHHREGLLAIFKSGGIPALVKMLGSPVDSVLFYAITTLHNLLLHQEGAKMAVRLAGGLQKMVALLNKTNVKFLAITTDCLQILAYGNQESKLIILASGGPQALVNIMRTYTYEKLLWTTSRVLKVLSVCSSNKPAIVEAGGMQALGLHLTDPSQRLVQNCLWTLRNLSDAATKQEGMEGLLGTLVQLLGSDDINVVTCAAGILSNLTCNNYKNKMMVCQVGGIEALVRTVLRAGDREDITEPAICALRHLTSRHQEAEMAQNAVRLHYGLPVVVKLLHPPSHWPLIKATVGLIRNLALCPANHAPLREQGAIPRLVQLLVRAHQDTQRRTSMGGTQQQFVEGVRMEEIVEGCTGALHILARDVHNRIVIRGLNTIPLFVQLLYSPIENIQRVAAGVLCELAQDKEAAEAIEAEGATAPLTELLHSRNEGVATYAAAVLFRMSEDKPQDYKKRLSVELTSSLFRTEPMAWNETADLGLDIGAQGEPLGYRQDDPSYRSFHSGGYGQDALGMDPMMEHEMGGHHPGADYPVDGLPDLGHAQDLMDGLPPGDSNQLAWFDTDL
Sequence of TCF4/beta-catenin (Q9NQB0 whole entry, stated change not applied): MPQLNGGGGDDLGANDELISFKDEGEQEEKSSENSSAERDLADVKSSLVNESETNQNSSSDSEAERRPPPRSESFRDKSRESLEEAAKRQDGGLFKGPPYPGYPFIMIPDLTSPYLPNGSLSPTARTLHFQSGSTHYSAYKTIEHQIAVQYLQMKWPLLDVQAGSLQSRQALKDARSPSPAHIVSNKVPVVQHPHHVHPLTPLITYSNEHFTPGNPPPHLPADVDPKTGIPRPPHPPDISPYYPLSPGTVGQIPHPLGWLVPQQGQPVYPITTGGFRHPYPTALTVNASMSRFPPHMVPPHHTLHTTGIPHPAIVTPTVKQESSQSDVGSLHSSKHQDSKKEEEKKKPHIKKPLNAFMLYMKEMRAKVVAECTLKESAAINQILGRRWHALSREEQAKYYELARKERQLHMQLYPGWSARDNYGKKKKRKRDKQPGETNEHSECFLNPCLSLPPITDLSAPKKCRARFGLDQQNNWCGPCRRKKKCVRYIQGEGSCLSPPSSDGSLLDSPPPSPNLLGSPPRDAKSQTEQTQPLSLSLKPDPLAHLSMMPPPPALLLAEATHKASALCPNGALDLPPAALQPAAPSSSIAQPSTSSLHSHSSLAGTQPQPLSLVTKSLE

| Compound | IC50 (HCT-116 [1]) [nM] | IC50 (TCF4/beta-catenin) [nM] | IC50 (HCT-116 [2]) [nM] | IC50 (SW480) [nM] | Ratio IC50 [3] | solubility [4] |
| --- | --- | --- | --- | --- | --- | --- |
| Cc1ccc2nc(N(C)C)nc(NCc3ccc(C(=O)NCCc4ccc(F)cc4)cc3)c2c1 | 264 | 1500 | 600 | 1400 | – | – |
| CCCNc1nc(NCc2ccc(C(=O)NCc3ccc(F)cc3)cc2)c2cc(C)ccc2n1 | – | – | 4400 | 2200 | – | – |
| CC1CN(c2nc(NCc3ccc(C(=O)Nc4ccc(F)cc4)cc3)c3ccccc3n2)CCN1 (racemic) | – | > 5000 | 2800 | 3200 | – | – |
| CCNc1nc(NCc2ccc(NC(=O)c3ccc(F)cc3)cc2)c2ccccc2n1 | – | 3000 | 1400 | 2300 | 2 | – |
| CNc1nc(NCc2ccc(C(=O)Nc3ccc(F)cc3)cc2)c2ccccc2n1 | – | – | 2900 | 4100 | – | – |
| CCCNc1nc(NCc2ccc(C(=O)Nc3ccc(F)cc3)cc2)c2cc(C)ccc2n1 | – | – | 1200 | 1300 | – | soluble |
| CNc1nc(NCc2ccc(NC(=O)c3ccc(CN4CCN(C)CC4)cc3)cc2)c2ccccc2n1 | – | – | 10000 | 11000 | – | – |
| O=S(=O)(Nc1ccc(CNc2nc(NC3CC3)nc3ccccc23)cc1)c1ccc(F)cc1 | – | – | 4900 | 4100 | – | – |
| CCNc1ncc(C)c(NCc2ccc(NC(=O)c3ccc(F)cc3)cc2)n1 | – | – | > 20000 | > 20000 | – | – |
| CCNc1nc(NCc2ccc(NC(=O)c3ccc(F)cc3)cc2Cl)c2ccccc2n1 | – | – | 1500 | 1600 | – | – |
| CCCNc1nc2ccccc2c(NCc2ccc(NC(=O)c3ccc(F)cc3)cc2)c1C#N | – | – | > 20000 | > 20000 | – | – |
| CNc1nc(NCc2ccc(NS(=O)(=O)c3ccc(F)cc3)cc2)c2ccccc2n1 | – | – | 5300 | 4800 | – | – |
| CNc1nc2ccccc2c(NCc2ccc(NC(=O)c3ccc(F)cc3)cc2)c1C#N | – | – | > 20000 | > 20000 | – | – |
| CCCNc1nc(NCc2ccc(C(=O)N3CCC(C(=O)NCc4ccc(F)cc4)CC3)cc2)c2ccccc2n1 | – | – | 5500 | 5700 | – | – |
| CCCNc1nc(NCc2ccc(C(=O)Nc3ccc(Cl)nc3)cc2)c2cc(C)ccc2n1 | – | 2500 | 1500 | 2100 | – | – |
| CN(C)CCCNc1nc(NCc2ccc(NC(=O)c3ccc(F)cc3)cc2)c2ccccc2n1 | – | – | 10000 | 14000 | – | – |
| C=CCNc1nc(NCc2ccc(C(=O)Nc3ccc(F)cc3)cc2)c2ccccc2n1 | – | – | 14000 | 11000 | – | – |
| CCCCNc1nc(NCc2ccc(C(=O)Nc3ccc(F)cc3)cc2)c2ccccc2n1 | 381 | 1500 | 1400 | 1000 | – | – |
| CN1CCN(c2nc(NCc3ccc(NC(=O)c4ccncc4)cc3)c3ccccc3n2)CC1 | – | – | > 20000 | > 20000 | – | – |
| CCCNc1nc(NCc2ccc(C(=O)NC3CCN(Cc4ccc(F)cc4)CC3)cc2)c2cc(C)ccc2n1 | – | 3000 | 1600 | 1100 | – | – |
| Cc1ccc2nc(N(C)C)nc(NCc3ccc(C(=O)NCc4ccc(F)cc4)cc3)c2c1 | 298 | 2000 | 900 | 1100 | – | – |
| C=CCNc1nc(NCc2ccc(C(=O)Nc3ccc(F)cc3)cc2)c2cc(C)ccc2n1 | – | – | 13000 | 10000 | – | – |
| Cc1ccc2nc(N(C)C)nc(NCc3ccc(C(=O)NC4CCN(Cc5ccc(F)cc5)CC4)cc3)c2c1 | 313 | 2500 | 800 | 1100 | – | – |
| CCCNc1nc(NCc2ccc(C(=O)Nc3ccc(F)cc3)cc2)c2ccccc2n1 | 684 | 3000 | 1500 | 1600 | – | – |
| CN(C)CCCNc1nc(NCc2ccc(NC(=O)c3ccc(CN4CCN(C)CC4)cc3)cc2)c2ccccc2n1 | – | – | > 20000 | > 20000 | – | – |
| CCCNc1nc(NCc2ccc(C(=O)NCCc3ccc(F)cc3)cc2)c2cc(C)ccc2n1 | – | 2000 | 1600 | 1600 | – | – |
| CN(C)c1nc(NCc2ccc(C(=O)Nc3ccc(F)cc3)cc2)c2ccccc2n1 | – | 3000 | 1900 | 2600 | – | – |

| Compound | IC50 (HCT-116 [1]) [nM] | IC50 (TCF4/beta-catenin) [nM] | IC50 (HCT-116 [2]) [nM] | IC50 (SW480) [nM] | Ratio IC50 [3] | solubility [4] |
| --- | --- | --- | --- | --- | --- | --- |
| CCNc1nc(NCc2ccc(C(=O)N[C@H]3C[C@@H]3c3ccccc3)cc2)c2cc(C)ccc2n1 (relative stereo) | – | 3500 | 1700 | 1800 | – | – |
| CNc1nc(NCc2ccc(NC(=O)c3ccc(F)cc3)cc2Cl)c2ccccc2n1 | – | – | 2000 | 2300 | – | – |
| CNc1ncc(C)c(NCc2ccc(NC(=O)c3ccc(F)cc3)cc2)n1 | – | – | > 20000 | > 20000 | – | – |
| CN1CCN(c2nc(NCc3ccc(NC(=O)c4ccc(F)cc4)cc3)c3ccccc3n2)CC1 | – | – | 1800 | 2500 | – | – |
| Cc1ccc2nc(N3CCNC(C)C3)nc(NCc3ccc(C(=O)NC4CCN(Cc5ccc(F)cc5)CC4)cc3)c2c1 (racemic) | – | > 5000 | 2000 | 1000 | – | – |
| Cc1ccc(S(=O)(=O)Nc2ccc(CNc3nc(N4CCN(C)CC4)nc4ccccc34)cc2)cc1 | – | – | > 20000 | > 20000 | – | – |
| C=CCNc1nc(NCc2ccc(C(=O)NC3CCN(C(=O)c4ccc(F)cc4)CC3)cc2)c2cc(C)ccc2n1 | – | – | 6900 | 5200 | – | – |
| Cc1ccc(S(=O)(=O)Nc2ccc(CNc3nc(N(C)C)nc4ccccc34)cc2)cc1 | – | – | 11000 | 13000 | – | – |
| CNc1nc(NCc2ccc(NS(=O)(=O)c3ccc(C)cc3)cc2)c2ccccc2n1 | – | – | 5800 | 4900 | – | – |
| CCCNc1nc(NCc2ccc(C(=O)N3CCC(C(=O)NCc4ccc(F)cc4)CC3)cc2)c2cc(C)ccc2n1 | – | – | 4600 | 5200 | – | – |
| CCNc1nc(NCc2ccc(C(=O)Nc3ccc(F)cc3)cc2)c2ccccc2n1 | – | 3500 | 1900 | 2500 | – | – |
| CCCNc1nc(NCc2ccc(NC(=O)c3ccc(F)cc3)cc2)c2ccccc2n1 | – | 2500 | 1700 | 2000 | 2 | – |
| CNc1nc(NCc2ccc(C(=O)NC3CCN(Cc4ccc(F)cc4)CC3)cc2)c2cc(C)ccc2n1 | – | 3000 | 1200 | 1300 | – | – |
| CNc1nc(NCc2ccc(C(=O)NCCc3ccc(F)cc3)cc2)c2cc(C)ccc2n1 | – | 1000 | 1100 | 1500 | – | – |
| CNc1nc(NCc2ccc(NC(=O)c3ccncc3)cc2)c2ccccc2n1 | – | – | > 20000 | > 20000 | – | – |
| CN(C)c1nc(NCc2ccc(C(=O)N3CCC(C(=O)NCc4ccc(F)cc4)CC3)cc2)c2ccccc2n1 | – | – | 5700 | 5500 | – | – |
| CN(C)c1nc(NCc2ccc(NC(=O)c3ccc(F)cc3)cc2)c2ccccc2n1 | – | – | 1300 | 2200 | – | – |
| Cc1ccc2nc(N3CCNC(C)C3)nc(NCc3ccc(C(=O)NCc4ccc(F)cc4)cc3)c2c1 (racemic) | – | – | 2900 | 1400 | – | – |
| Cc1ccc2nc(N(C)C)nc(NCc3ccc(C(=O)Nc4ccc(Cl)nc4)cc3)c2c1 | – | 2500 | 1300 | 1100 | – | – |
| CNc1ncc(Br)c(NCc2ccc(NC(=O)c3ccc(F)cc3)cc2)n1 | – | – | > 20000 | > 20000 | – | – |
| CCCNc1nc(NCc2ccc(C(=O)NC3CCN(C(=O)c4ccc(F)cc4)CC3)cc2)c2cc(C)ccc2n1 | – | – | 6800 | 5500 | – | – |
| O=C(Nc1ccc(F)cc1)c1ccc(CNc2nc(NC3CC3)nc3ccccc23)cc1 | – | – | 2700 | 2600 | – | – |
| Cc1ccc2nc(N(C)C)nc(NCc3ccc(C(=O)N4CCC(C(=O)NCc5ccc(F)cc5)CC4)cc3)c2c1 | – | – | 5600 | 5600 | – | – |
| CNc1nc(NCc2ccc(NC(=O)c3ccc(F)cc3)cc2)c2ccccc2n1 | – | 3500 | 1600 | 2000 | 2 | – |
| CN(C)c1nc(NCc2ccc(NC(=O)c3ccncc3)cc2)c2ccccc2n1 | – | – | 15000 | 11000 | – | – |
| Cc1ccc2nc(N(C)C)nc(NCc3ccc(C(=O)N[C@H]4C[C@@H]4c4ccccc4)cc3)c2c1 (relative stereo) | – | 3000 | 1300 | 2400 | – | – |
